Rpn11 block: inhibitors of human proteasome Rpn11. human 26S proteasome, Ub4-pepOG fluorescence polarization; 20S core pre-blocked with epoxomicin. inhibition, % at 20 µM. actives 0.59% (n = 360,000);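 active = inhibition at 20 µM, scaled to each plate's controls, above about 33%, limit read from the data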
Target sequence (O00487 whole entry, looked up): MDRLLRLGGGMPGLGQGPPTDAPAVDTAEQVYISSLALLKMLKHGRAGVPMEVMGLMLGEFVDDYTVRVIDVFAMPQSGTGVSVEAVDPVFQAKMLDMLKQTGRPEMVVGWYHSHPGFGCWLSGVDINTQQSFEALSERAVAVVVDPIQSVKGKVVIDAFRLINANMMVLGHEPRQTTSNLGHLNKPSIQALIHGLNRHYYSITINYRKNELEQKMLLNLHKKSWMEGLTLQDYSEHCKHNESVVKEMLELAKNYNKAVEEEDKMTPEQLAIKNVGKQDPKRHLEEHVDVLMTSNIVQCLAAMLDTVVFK
SKN-1 block: inhibitors of C. elegans SKN-1. C. elegans VP596 Pgst-4::GFP/RFP ratio, acrylamide-induced, 24 h. inhibition, % at 21.8 µM. actives 0.49% (n = 360,000). AID 624304;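 active = interference check ratio from 0.5 to 1.5 plus GFP to RFP signal ratio inhibition reaching or exceeding a fixed threshold, cut at about 30% in these data, passing the limit was not always enough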
CSN inh: blocks human CSN-mediated cullin deneddylation. Q92905. Purified CSN, SCF-Nedd8-OG deneddylation, fluorescence polarization. inhibition, % at 12.5 µM. actives 0.38% (n = 360,000);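 active = pattern-corrected inhibition above about 35%, with an unprinted fluorescence ratio check between 0.5 and 1.5, limit read from the data, passing the limit was not always enough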;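 note: 0% = enzyme with substrate and 100% = substrate without enzyme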
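Schedule: reaction 90 min, room temperature / Assay system: HEK293T-derived human Csn5 enzyme / Input: Csn5 at 0.24 nM final / Measure: inhibition of Csn5 cleavage, % / Control set: substrate-only high control, full reaction low control / Technique: fluorescence polarization of the substrate / Buffer or medium: Tris/NaCl/DTT buffer, pH 7.5 / Reagent: SCFSkp2-Nedd8OG substrate at 10 nM final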
DNMT1 inh: DNMT1 (human) enzyme inhibition; inhibition (reported as % activation of signal), % at 10 µM; DNMT1 molecular beacon, Hinp1I cleavage, fluorescence; actives 0.83% (n = 360,000); P26358; AID 588458; in the data active = inhibition above about 50%
MT1-MMP act inh: MT1-MMP (human) activation inhibition; actives 0.061% (n = 360,000); HT1080 RFP-PRO-GFP cells, GFP/RFP ratio fluorescence, overnight; percent of plate control window, DMSO zero; GFP/RFP ratio change, % at 20 µM; AID 651647;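 active = GFP/RFP ratio change of at least 30% with cell ATP level not reduced by more than half and red fluorescence within 50% of control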
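Material – HT1080 RFP-PRO-GFP cells · Control set – DMSO wells and RFP-L50D-GFP cells · Incubation – overnight cell settling, then overnight compound exposure, 37 °C, 5% CO2 · Compound dosing – single-point 20 µM compound, 1% DMSO · Read-out – GFP/RFP fluorescence ratio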
SUMO1 PPI mod: SUMO1-SIM interaction modulation. SUMO1 binding to a labelled peptide, TR-FRET, 1 h. actives 0.33% (n = 360,000). inhibition, % at 20 µM. AID 602429; in the data active = inhibition above about 37%
Target sequence (P63165 whole entry, looked up): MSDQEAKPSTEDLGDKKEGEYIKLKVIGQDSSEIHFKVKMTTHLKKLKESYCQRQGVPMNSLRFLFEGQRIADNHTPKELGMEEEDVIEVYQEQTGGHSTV
* marks the source's active call; other numbers are inactive results; x = no result given; + = active, no number. A selection: hits, their analogues and other compounds. The true share with any hit is near 2.3%.

SMILES	Rpn11 block	SKN-1 block	CSN inh	DNMT1 inh	MT1-MMP act inh	SUMO1 PPI mod
O=C(COC(=O)c1ccc(S(=O)(=O)NCc2ccco2)cc1)Nc1ccc(Cl)cn1	17	-2	48*	40	0	9
COc1cccc(C(O)c2nc(/C=C/c3ccccc3)cs2)c1 (stereo unspecified)	2	4	-5	10	-2	-20
CCOCCCNC(=O)/C(C#N)=C/c1ccc(-c2ccc(S(=O)(=O)N3CCOCC3)cc2)o1	-1	0	-3	-12	-7	-24
CC[C@@H]1CCC[C@@H](O)[C@@H](C)C(=O)O[C@H](C)[C@@H](C)C/C=C(C)/C(OC)=C\C(=O)N(C)C([C@@H](C)CC)C(=O)N(C)[C@@H](C(C)C)C(=O)N(C)[C@@H](COC)C(=O)N2CCC[C@H]2C(=O)N(C)[C@@H](C(C)C)C(=O)N2CCC[C@H]2C(=O)O1 (stereo partly specified)	8	44*	4	-27	-20	-1
COCCNC(=O)CCc1nnc(Cc2ccc(-c3ccccc3)cc2)o1	-2	6	115*	-4	5	3
COC(=O)C12OCC34C(CC5C(C)=C(O)C(=O)CC5(C)C3C(O)C1O)OC(=O)C(OC(=O)C=C(C)C)C24 (stereo unspecified)	3	41*	-3	-1	-36	0
N=C1/C(=C\c2ccc(-c3ccc(C(=O)O)cc3)o2)C(=O)N=C2SC=C(c3ccccc3)N12	+	7	50	40	-19	110*
CCn1c(CCNC(=O)c2ccc(C)cc2)n[nH]c1=S	0	7	1	0	4	-1
O=[N+]([O-])c1cccc(/C=N/Nc2ccccn2)c1	-3	14	-1	3	0	-13
CC(Sc1nnc2ccccn12)C(=O)Nc1ccc2c(c1)OCCO2 (stereo unspecified)	1	-16	-4	-2	3	104*
CC(=O)/C(=N\Nc1ccccc1)Sc1cccc2cccnc12	-6	1	0	-3	-15	-12
COc1ccccc1CNC(=O)COc1cc(O)c2c(c1)OC(C)(C)CC2=O	-1	-1	6	-1	6	0
CC(=O)Nc1cc(-c2ccoc2)cn2c(-c3ccccc3)cnc12	x	3	10	-1	-5	5
COc1cncc(C#Cc2ccccn2)c1	x	15	1	x	0	1
COc1ccc2nc(C)cc(N/N=C/c3ccccc3)c2c1	-32	11	10	67*	1	-48
O=C(Nc1nc(-c2ccco2)c(-c2ccco2)s1)C1CC(=O)N(c2ccc3c(c2)OCCO3)C1 (stereo unspecified)	x	3	52	72*	-10	27
CC1=N/C(=C/c2ccco2)C(=O)O1	-22	-3	10	93*	-4	13
O=c1[nH]c2cc3c(cc2cc1C(c1nnnn1C1CCCCC1)N1CCSCC1)OCCO3 (stereo unspecified)	35	6	37*	2	-5	-24
CCc1nc2c(OCc3ccc(C(F)(F)F)cc3)cccn2c1N(C)C(=O)C1CC1	5	0	-2	-1	-6	5
O=S(=O)(c1cnc[nH]1)N1CCc2ccccc21	x	75	73*	0	-14	0
Cc1ccc(N2CCN(S(=O)(=O)c3ccc4oc(=O)ccc4c3)CC2)c(C)c1	1	43*	-2	-1	3	1
COc1ccc2c(c1)sc1nc(-c3ccccc3)cn12	-6	37*	-2	-13	17	4
COc1ccc(Cc2c(-c3ccc(OC)c(OC)c3)nc3cc(C)c(Br)c(C)n23)c(C)c1	x	10	0	x	3	-1
Cc1ccc(-c2cc(C#N)c(=O)n(Cc3c(Cl)cccc3Cl)c2)cc1	0	-7	-4	8	3	42*
CC1(C(=O)NS(C)(=O)=O)CCN1C(=O)C/C=C/c1ccccc1 (stereo unspecified)	0	8	2	0	0	8
SMILES	Rpn11 block	SKN-1 block	CSN inh	DNMT1 inh	MT1-MMP act inh	SUMO1 PPI mod
Cn1c(CO)cnc1S(=O)(=O)Cc1ccc(Cl)cc1	-3	-6	-1	2	1	2
O=C(Nc1ccccc1)C1CCCN1C(=O)Nc1ccccc1[N+](=O)[O-] (stereo unspecified)	1	0	1	1	4	-13
CC(C)OCCCn1c(=S)[nH]c2ccc(N3CCOCC3)cc2c1=O	-7	11	-2	-3	1	-2
COc1ccc(-c2csc(NC(=S)NC(=O)c3cccs3)n2)cc1OC	11	-3	20	-27	2	44*
Cc1c(CC(=O)O)c(=O)oc2c(C)c(OCc3ccc(F)cc3Cl)ccc12	-8	0	53*	-1	-7	84*
COc1ccc(S(=O)(=O)NC(=O)C2(C)CCN2C(=O)c2c(C)noc2C)cc1 (stereo unspecified)	-7	16	3	2	0	6
O=C(NCc1ccncc1)[C@@H]1CCCN1C(=O)[C@H]1CCCN1C(=O)c1cccc(Cl)c1	x	-3	-1	x	4	-1
CCCOc1cc(C)c(S(=O)(=O)NCc2cccs2)cc1C	0	44*	-2	-4	2	4
Brc1ccc(OCc2nc(-c3ccccn3)n[nH]2)cc1	12	28*	-1	0	2	-1
COc1cc(/C=C/c2ccc3cccc(O)c3n2)cc(OC)c1OC	-4	-6	-1	-2	22	4
O=C(CSc1nnc(-c2ccco2)c(-c2ccco2)n1)Nc1ccccc1	-1	4	47	118*	-9	77*
COCCn1c(SCC(=O)Nc2cccc(C)c2)nnc1C(C)C	2	37*	-7	-3	3	-2
Cc1ccc(Cn2c(=N)n(CC(=O)c3ccc([N+](=O)[O-])cc3)c3ccccc32)cc1	x	8	42*	24	-42	-22
CCOC(=O)C1C(c2cc(OC)c(O)c(OC)c2)NC(=S)NC1(O)C(F)(F)F (stereo unspecified)	3	7	-11	-1	-3	12
CC(Oc1ccc(Br)cc1)C(=O)O/N=C(\N)c1ccncc1 (stereo unspecified)	2	54*	1	1	14	1

High-throughput results as filed in PubChem.
